# The M2OR odorant receptor database
# Tests used:
# Conditions in all cases: stereoisomer not certain
# UniProt A2ATE5 = target: T1, UniProt A2ATE5
# T1 sequence (whole entry): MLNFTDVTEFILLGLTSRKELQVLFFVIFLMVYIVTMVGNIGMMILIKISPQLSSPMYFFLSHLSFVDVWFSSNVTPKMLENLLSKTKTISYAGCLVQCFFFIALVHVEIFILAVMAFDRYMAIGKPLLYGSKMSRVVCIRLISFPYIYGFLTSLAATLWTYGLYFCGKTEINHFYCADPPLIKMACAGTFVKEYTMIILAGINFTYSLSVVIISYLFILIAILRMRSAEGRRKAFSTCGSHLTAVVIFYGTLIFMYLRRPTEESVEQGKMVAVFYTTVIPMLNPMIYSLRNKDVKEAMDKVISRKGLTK
# Method in brief: (§1)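 Each entry records the cell line, G-protein, co-transfected protein and tags used. Methods varied with the source, often transient luciferase assays in mammalian cell lines. A receptor–molecule pair is called responsive (active) if the original authors judged its signal statistically different from baseline and non-responsive (inactive) otherwise.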
# UniProt A2AVB0 = target: T2, UniProt A2AVB0
# T2 sequence (whole entry): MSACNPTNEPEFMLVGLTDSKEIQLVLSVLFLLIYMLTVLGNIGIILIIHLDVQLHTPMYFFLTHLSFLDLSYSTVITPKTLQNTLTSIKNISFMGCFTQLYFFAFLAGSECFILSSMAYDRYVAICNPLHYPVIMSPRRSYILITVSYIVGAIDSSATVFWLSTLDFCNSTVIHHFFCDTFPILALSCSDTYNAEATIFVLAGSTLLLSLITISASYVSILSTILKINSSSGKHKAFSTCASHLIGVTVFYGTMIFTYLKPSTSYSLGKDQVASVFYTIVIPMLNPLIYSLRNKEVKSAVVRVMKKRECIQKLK
# Method in brief: as §1
# UniProt E9PVX1 = target: T3, UniProt E9PVX1
# T3 sequence (whole entry): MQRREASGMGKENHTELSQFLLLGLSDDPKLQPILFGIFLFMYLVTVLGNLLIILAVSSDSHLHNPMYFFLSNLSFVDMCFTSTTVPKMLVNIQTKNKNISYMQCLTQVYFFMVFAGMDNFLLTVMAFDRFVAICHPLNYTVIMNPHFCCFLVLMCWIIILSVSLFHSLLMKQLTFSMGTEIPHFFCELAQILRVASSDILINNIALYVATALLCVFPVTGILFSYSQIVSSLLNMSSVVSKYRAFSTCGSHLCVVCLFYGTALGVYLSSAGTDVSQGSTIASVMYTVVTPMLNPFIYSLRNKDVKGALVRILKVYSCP
# Method in brief: as §1
# UniProt E9PZ66 = target: T4, UniProt E9PZ66
# T4 sequence (whole entry): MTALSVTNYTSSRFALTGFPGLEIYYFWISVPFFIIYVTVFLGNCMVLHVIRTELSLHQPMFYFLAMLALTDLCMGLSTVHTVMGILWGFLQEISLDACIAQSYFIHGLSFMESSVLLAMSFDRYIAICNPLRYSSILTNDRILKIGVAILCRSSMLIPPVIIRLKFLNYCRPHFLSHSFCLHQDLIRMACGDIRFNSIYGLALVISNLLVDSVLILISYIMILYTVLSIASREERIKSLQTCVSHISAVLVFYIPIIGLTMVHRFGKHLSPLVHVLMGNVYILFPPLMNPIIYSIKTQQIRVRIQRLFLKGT
# Method in brief: as §1
# UniProt E9Q4X7 = target: T5, UniProt E9Q4X7
# T5 sequence (whole entry): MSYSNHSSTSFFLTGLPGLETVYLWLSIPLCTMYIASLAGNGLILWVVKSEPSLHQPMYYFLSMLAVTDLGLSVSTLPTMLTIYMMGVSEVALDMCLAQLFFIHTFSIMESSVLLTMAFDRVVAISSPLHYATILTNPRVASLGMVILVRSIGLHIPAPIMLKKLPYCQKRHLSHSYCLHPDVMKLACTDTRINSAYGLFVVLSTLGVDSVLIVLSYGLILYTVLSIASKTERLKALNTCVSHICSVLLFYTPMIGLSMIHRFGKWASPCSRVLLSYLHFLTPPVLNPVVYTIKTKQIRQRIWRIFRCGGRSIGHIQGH
# Method in brief: as §1
# UniProt E9Q546 = target: T6, UniProt E9Q546
# T6 sequence (whole entry): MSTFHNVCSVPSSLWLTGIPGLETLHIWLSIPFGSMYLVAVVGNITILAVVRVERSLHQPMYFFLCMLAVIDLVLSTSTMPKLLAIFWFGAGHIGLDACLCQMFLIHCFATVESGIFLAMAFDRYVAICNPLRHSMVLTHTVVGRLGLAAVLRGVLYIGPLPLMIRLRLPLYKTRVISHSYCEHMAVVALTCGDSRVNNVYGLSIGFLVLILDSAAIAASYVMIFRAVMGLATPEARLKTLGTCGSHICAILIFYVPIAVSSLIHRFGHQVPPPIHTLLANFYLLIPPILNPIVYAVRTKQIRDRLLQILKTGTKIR
# Method in brief: as §1
# UniProt E9Q6Z7 = target: T7, UniProt E9Q6Z7
# T7 sequence (whole entry): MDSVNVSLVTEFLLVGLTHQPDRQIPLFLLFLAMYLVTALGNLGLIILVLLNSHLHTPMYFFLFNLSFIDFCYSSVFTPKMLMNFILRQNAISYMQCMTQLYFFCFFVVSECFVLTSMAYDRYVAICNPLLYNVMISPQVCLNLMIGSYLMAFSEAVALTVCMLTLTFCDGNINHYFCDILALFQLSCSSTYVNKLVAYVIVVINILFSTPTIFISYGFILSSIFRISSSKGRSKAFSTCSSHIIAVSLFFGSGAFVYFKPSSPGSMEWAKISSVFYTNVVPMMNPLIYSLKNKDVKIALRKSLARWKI
# Method in brief: as §1
# UniProt A2AVB5 = target: T8, UniProt A2AVB5
# T8 sequence (whole entry): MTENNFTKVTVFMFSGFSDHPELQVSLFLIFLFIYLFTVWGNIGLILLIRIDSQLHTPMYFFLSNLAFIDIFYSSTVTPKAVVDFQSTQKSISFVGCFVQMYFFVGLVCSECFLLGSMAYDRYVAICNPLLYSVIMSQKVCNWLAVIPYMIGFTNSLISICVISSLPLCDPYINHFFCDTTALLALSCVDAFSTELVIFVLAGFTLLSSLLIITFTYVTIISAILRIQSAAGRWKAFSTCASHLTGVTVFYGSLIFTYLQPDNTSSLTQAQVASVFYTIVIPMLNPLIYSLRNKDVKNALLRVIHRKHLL
# Method in brief: as §1
# UniProt B2RVX8 = target: T9, UniProt B2RVX8
# T9 sequence (whole entry): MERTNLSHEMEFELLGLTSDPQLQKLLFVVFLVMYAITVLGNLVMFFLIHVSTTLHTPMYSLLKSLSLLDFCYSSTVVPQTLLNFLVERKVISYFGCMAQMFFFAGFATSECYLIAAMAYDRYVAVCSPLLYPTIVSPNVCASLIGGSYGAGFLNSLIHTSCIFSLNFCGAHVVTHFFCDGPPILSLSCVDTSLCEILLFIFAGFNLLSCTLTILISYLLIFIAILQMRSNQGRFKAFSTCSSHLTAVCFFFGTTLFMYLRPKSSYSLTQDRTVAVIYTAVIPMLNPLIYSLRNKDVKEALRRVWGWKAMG
# Method in brief: as §1
# UniProt K7N609 = target: T10, UniProt K7N609
# T10 sequence (whole entry): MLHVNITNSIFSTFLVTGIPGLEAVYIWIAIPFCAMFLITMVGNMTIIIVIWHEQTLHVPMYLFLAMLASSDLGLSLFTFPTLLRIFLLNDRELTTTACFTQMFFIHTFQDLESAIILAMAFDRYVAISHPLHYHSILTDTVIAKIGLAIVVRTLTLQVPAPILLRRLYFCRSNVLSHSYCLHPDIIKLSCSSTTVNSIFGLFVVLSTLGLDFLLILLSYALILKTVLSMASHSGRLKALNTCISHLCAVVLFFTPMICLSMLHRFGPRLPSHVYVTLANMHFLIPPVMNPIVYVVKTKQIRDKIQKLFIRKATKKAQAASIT
# Method in brief: as §1
# UniProt E1BM68 = target: T11, UniProt E1BM68
# T11 sequence (whole entry): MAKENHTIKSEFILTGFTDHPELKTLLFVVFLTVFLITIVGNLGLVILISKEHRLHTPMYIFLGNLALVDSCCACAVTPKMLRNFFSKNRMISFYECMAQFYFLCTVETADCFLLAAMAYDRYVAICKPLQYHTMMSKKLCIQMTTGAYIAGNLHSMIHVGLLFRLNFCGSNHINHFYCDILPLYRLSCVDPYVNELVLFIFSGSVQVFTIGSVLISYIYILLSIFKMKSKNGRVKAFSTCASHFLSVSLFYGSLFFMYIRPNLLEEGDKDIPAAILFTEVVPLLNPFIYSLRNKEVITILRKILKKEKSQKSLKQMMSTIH
# Method in brief: as §1
# UniProt E9QAT7 = target: T12, UniProt E9QAT7
# T12 sequence (whole entry): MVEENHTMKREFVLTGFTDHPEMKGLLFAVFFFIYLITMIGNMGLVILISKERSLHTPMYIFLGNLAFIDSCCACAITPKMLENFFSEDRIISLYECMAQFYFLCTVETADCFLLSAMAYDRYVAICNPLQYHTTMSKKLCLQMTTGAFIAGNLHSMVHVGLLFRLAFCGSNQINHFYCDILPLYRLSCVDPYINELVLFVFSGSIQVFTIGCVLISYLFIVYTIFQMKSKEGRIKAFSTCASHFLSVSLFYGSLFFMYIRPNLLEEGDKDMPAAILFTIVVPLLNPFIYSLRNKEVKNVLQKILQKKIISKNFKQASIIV
# Method in brief: as §1
# UniProt E9PX47 = target: T13, UniProt E9PX47
# T13 sequence (whole entry): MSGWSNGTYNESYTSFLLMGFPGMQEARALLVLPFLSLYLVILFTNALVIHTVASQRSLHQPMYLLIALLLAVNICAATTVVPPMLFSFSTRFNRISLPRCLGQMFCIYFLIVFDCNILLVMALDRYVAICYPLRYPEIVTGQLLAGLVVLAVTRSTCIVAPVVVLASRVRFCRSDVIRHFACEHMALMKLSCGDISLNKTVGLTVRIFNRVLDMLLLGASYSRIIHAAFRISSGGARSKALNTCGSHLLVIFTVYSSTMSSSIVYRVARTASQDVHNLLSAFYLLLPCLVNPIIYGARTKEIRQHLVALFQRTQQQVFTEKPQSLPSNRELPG
# Method in brief: as §1
# UniProt E9PXN3 = target: T14, UniProt E9PXN3
# T14 sequence (whole entry): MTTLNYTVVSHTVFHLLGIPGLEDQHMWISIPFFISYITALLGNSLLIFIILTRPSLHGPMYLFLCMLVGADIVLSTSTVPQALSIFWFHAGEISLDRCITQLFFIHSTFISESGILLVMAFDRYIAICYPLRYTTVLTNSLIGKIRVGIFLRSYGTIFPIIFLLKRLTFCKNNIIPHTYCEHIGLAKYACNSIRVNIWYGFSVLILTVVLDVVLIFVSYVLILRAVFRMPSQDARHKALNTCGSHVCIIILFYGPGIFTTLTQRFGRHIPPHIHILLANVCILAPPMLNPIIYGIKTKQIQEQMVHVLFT
# Method in brief: as §1
Compound,odorant receptor agonist call (UniProt A2ATE5),odorant receptor agonist call (UniProt A2AVB0),odorant receptor agonist call (UniProt E9PVX1),odorant receptor agonist call (UniProt E9PZ66),odorant receptor agonist call (UniProt E9Q4X7),odorant receptor agonist call (UniProt E9Q546),odorant receptor agonist call (UniProt E9Q6Z7),odorant receptor agonist call (UniProt A2AVB5),odorant receptor agonist call (UniProt B2RVX8),odorant receptor agonist call (UniProt K7N609),odorant receptor agonist call (UniProt E1BM68),odorant receptor agonist call (UniProt E9QAT7),odorant receptor agonist call (UniProt E9PX47),odorant receptor agonist call (UniProt E9PXN3)
CC(=O)C1(C)CC2=C(CCCC2(C)C)CC1C (configuration not stated),inactive,inactive,inactive,inactive,inactive,inactive,inactive,,,,,,,
CCCCCCC(C=O)=Cc1ccccc1,inactive,inactive,inactive,inactive,inactive,inactive,inactive,,,,,,,
CC=Cc1ccc(OC)cc1,inactive,inactive,inactive,inactive,inactive,inactive,inactive,,,,,,,
CC(C)CS,inactive,inactive,inactive,inactive,inactive,inactive,inactive,,,,,,,
CCCCCCCCCS,inactive,inactive,inactive,inactive,inactive,inactive,inactive,inactive,inactive,inactive,,,,
Cc1ccc(OC(=O)C(C)C)cc1,inactive,inactive,inactive,inactive,inactive,inactive,inactive,,,,,,,
CCc1nccnc1CC,inactive,inactive,inactive,inactive,inactive,inactive,inactive,,,,active,active,,
COc1nccnc1C(C)C,inactive,inactive,inactive,inactive,inactive,inactive,inactive,,,,active,inactive,,
CC=CC(=O)C1=C(C)CCCC1(C)C,inactive,inactive,inactive,inactive,inactive,inactive,inactive,,,,,,,
O=C([O-])CCCCCCCC(=O)[O-].[H+].[H+],inactive,inactive,inactive,inactive,inactive,inactive,inactive,,,,,,active,inactive
CCCCCCCCOC=O,inactive,inactive,inactive,inactive,inactive,inactive,inactive,,,,,,,
CCc1ncc(C)nc1CC,inactive,inactive,inactive,inactive,inactive,inactive,inactive,,,,active,active,,
O=C(OCc1ccccc1)c1ccccc1O,inactive,inactive,inactive,inactive,inactive,inactive,inactive,,,,,,,
